From PubChem BioAssay
MrgX1 allo act = human MrgX1 positive allosteric modulation, primary screen; Q96LB2; MrgX1-HEK293, Fluo-4 calcium flux, FDSS; stronger effect = higher value; B-score at 10 µM; 310,000 compounds, 0.63% hits; AID 588675;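 active = plate-corrected calcium response at least 3 library SD above typical, normal starting fluorescence, not activating the receptor alone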;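 also: compound read alongside a low EC10 to EC30 dose of BAM8-22 agonist; peak minus trough fluorescence over baseline measured at the second addition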
Target sequence (Q96LB2 whole entry, looked up): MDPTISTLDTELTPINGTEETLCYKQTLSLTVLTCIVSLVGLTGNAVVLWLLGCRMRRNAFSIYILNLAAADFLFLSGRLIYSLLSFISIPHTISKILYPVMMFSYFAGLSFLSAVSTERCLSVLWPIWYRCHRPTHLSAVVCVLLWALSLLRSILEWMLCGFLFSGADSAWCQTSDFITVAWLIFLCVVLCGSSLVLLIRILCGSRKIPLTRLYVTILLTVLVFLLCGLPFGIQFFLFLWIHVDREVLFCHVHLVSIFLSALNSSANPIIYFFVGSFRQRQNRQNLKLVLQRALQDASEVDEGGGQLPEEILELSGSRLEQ
RGS4 inh = inhibitors of human RGS4. B-score at 10 µM. P49798. HEK293 M3R/RGS4 inducible, Fluo-4 calcium flux; stronger effect = higher value; triggered by carbachol at its EC20. 310,000 compounds, 0.45% hits;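 active = B-score, a plate-corrected calcium signal, over three deviations above library mean, with baseline fluorescence within five deviations of library mean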;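 also: RGS4 expression induced by doxycycline in cells with stable M3 receptor; B-score is computed from the integrated fluorescence ratio over baseline after carbachol; higher B-score means a larger calcium signal and so more RGS4 inhibition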
MrgX1 ag = agonists of human MrgX1 receptor; Q96LB2; MrgX1-HEK293 cells, Fluo-4 calcium fluorescence, agonist mode; stronger effect = higher value; B-score at 10 µM; 310,000 compounds, 0.44% hits; AID 588627;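 active = calcium response B-score plate-corrected fluorescence ratio at least 3 library SD, with starting fluorescence B-score inside 5 SD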
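System – MrgX1-expressing HEK293 cells · Incubation – cells plated overnight, dye loaded 0.5 h 37 °C, 0.5 h room temperature · Technique – kinetic Fluo-4 NW fluorescence of intracellular calcium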
MrgX1 antag = human MrgX1 receptor antagonism, primary screen; B-score at 10 µM; 310,000 compounds, 1.3% hits; Q96LB2; MRGX1-HEK293 calcium flux, Fluo-4, BAM8-22 antagonism; stronger effect = lower value;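 active = calcium-response B-score plate-corrected more than 3 library SD below zero, starting fluorescence within 5 deviations, no agonist response on first addition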;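 also: peak minus trough fluorescence over baseline after final BAM8-22 challenge near maximal dose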
RGS4 act = RGS4 potentiation or activation; HEK293 M3R/inducible RGS4, carbachol calcium flux Fluo4; stronger effect = lower value; B-score at 10 µM; 310,000 compounds, 0.92% hits; AID 463111;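 active = B-score of the integrated calcium signal more than 4 SD below the library mean, with starting fluorescence not abnormally high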;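 also: negative B-score means reduced calcium response which marks RGS4 activation or potentiation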
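Also added: carbachol at ECmax as muscarinic agonist stimulus; Assay system: HEK293 cells with stable M3R and inducible RGS4; Timing: overnight RGS4 induction, 30 min dye load 37 °C, 20 min compound RT; Measured by: Fluo4-AM (2 µM) calcium-flux fluorescence, kinetic read.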
RGS4 inh valid = validation of RGS4 inhibitors | 1,700 compounds, 65% hits | shares compounds with RGS4 inh | calcium response, % at 10 µM | HEK293 M3R/RGS4, carbachol calcium Fluo-4 fluorescence; carbachol added at its EC20; 0 = buffer wells, 100 = carbachol control;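 active = duplicate-averaged calcium response above the buffer-only control mean plus 5 SD of those controls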;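 also: integrated fluorescence ratio F max minus min over baseline F0; higher response in RGS4-induced cells means RGS4 inhibition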
RGS4 uninduced = counter-screen for RGS4 inhibitors: effect in non-induced cells; activity (percent), % at 10 µM; 1,900 compounds, 20% hits; shares compounds with RGS4 inh; AID 493000; HEK293 M3R non-induced, carbachol calcium Fluo-4; submaximal (EC20) carbachol stimulus; buffer wells 0%, carbachol control wells 100%; call rule not given here;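 also: RGS4 induction absent so cells express M3R without RGS4; higher means more calcium signal and flags a non-specific hit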
RGS4 inh ctr2 = second counter-screen for RGS4 inhibitors: non-induced cells without carbachol; calcium response (agonist-mode artifact), % at 10 µM; 1,900 compounds, 22% hits; shares compounds with RGS4 inh; HEK293 M3R/RGS4 non-induced, Fluo-4 calcium, no carbachol; normalised: buffer wells 0%, carbachol wells 100%;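 active = duplicate-averaged calcium rise in uninduced cells above buffer wells' mean plus 5 SD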
Hits are given with their value. This is a sample that favours compounds with a hit; in the whole collection about 3.5% have one here.

For Cc1cc2cc(C=C(C#N)C#N)c(Cl)nc2cc1C the results were MrgX1 allo act inactive, RGS4 inh 5.89, MrgX1 ag 36, MrgX1 antag inactive, RGS4 act inactive, RGS4 inh valid 14.0%, RGS4 uninduced inactive and RGS4 inh ctr2 25.0%.
`O=C(NCc1cn2ccsc2n1)c1cccc(C(F)(F)F)c1` gave MrgX1 allo act inactive, RGS4 inh inactive, MrgX1 ag inactive, MrgX1 antag inactive and RGS4 act inactive.
For CN(CC(=O)Nc1ccc(Cl)c(C(F)(F)F)c1)C(=O)Cc1c[nH]c2ccccc12 the results were MrgX1 allo act inactive, RGS4 inh 5.9, MrgX1 ag inactive, MrgX1 antag inactive, RGS4 act inactive, RGS4 inh valid 18%, RGS4 uninduced inactive and RGS4 inh ctr2 inactive.
`O=C1NC(c2cccs2)C(C(=O)c2ccccc2)C(O)(C(F)(F)F)N1` (stereo not given) gave MrgX1 allo act inactive, RGS4 inh inactive, MrgX1 ag inactive, MrgX1 antag inactive and RGS4 act inactive.
Screening Nc1ccc(C(=O)N/N=C\c2ccc(OC(=O)c3ccccc3Cl)cc2)cc1 returned MrgX1 allo act inactive, RGS4 inh inactive, MrgX1 ag inactive, MrgX1 antag inactive and RGS4 act inactive.
For CCOc1ccc(/C=C/[N+](=O)[O-])c2ccccc12 the results were MrgX1 allo act inactive, RGS4 inh 23, MrgX1 ag 41.9, MrgX1 antag inactive, RGS4 act inactive, RGS4 inh valid 45.0%, RGS4 uninduced inactive and RGS4 inh ctr2 27.0%.
`CCCCC1=CC2=C(c3ccco3)C(=O)C(C)(OC(=O)c3ccc(OC)cc3)C(=O)C2=CN1CCCCO` (stereo not given) gave MrgX1 allo act inactive, RGS4 inh inactive, MrgX1 ag inactive, MrgX1 antag inactive, RGS4 act inactive, RGS4 inh valid inactive, RGS4 uninduced inactive and RGS4 inh ctr2 inactive.
COC(=O)c1ccc(Cn2cc(/C=C\[N+](=O)[O-])c3ccccc32)o1 was read as MrgX1 allo act inactive, RGS4 inh 5.38, MrgX1 ag inactive, MrgX1 antag inactive, RGS4 act inactive, RGS4 inh valid 67.0%, RGS4 uninduced 48.0% and RGS4 inh ctr2 40.0%.
`COc1ccc([C@@H]2[C@@H]3C(=O)N(C(C)(C)C)C(=O)[C@@H]3[C@]3(Cc4ccc(Cl)cc4)C(=O)N(c4cccc(F)c4)C(=O)N23)cc1` gave MrgX1 allo act inactive, MrgX1 ag inactive and MrgX1 antag inactive.
O=C(NC1CCCCCC1)c1cc(=O)[nH]c2ccc(S(=O)(=O)N3CCOCC3)cc12 was read as MrgX1 allo act inactive, RGS4 inh inactive, MrgX1 ag inactive, MrgX1 antag inactive and RGS4 act inactive.
For NC(=O)CNC(=O)C1CCN(S(=O)(=O)c2ccc(-n3cnnn3)cc2)CC1 the results were MrgX1 allo act inactive, RGS4 inh inactive, MrgX1 ag inactive, MrgX1 antag inactive and RGS4 act inactive.
For COc1cc(CNCCO)cc(Br)c1OCc1cccs1 the results were MrgX1 allo act inactive, RGS4 inh inactive, MrgX1 ag inactive, MrgX1 antag inactive and RGS4 act inactive.
O=C(c1ccc(C(=O)N2CCCc3ccccc32)s1)N1CCCc2ccccc21 was read as MrgX1 allo act inactive, RGS4 inh inactive, MrgX1 ag inactive, MrgX1 antag inactive and RGS4 act inactive.
